Measurements taken from ChEMBL document CHEMBL3244396, “Synthesis and antileukemic activity of 5-substituted 2,3-dihydro-6,7-bis(hydroxymethyl)-1H-pyrrolizine diesters” (J Med Chem, 1977).

What was measured:
L1210 [1] = test: Antileukemic activity against mouse L1210 cells allografted in female BDF1 mouse assessed as host mean survival time at 200 mg/kg, ip administered daily for 9 days as Klucel suspension starting 24 hrs after tumor inoculation relative to control; assay type: functional; conditions: route intraperitoneal
Procedure, shortened: (§1)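 L1210 leukemia given as an ascitic fluid cell inoculum, ip, to mice of the strain and sex in each line. Test material was given ip for nine daily doses starting 24 h after inoculation, in a Klucel (hydroxypropylcellulose) suspension. Read-out is mean survival time as %T/C versus controls, with >125 taken as significant.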

L1210 [2] = test: Antileukemic activity against mouse L1210 cells allografted in female BDF1 mouse assessed as change in body weight at 12.5 mg/kg, ip administered daily for 9 days as Klucel suspension starting 24 hrs after tumor inoculation; assay type: functional; conditions: route intraperitoneal
Procedure, shortened: (§2)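 Ascitic fluid carrying L1210 cells was inoculated ip. Compound was given ip as a Klucel (hydroxypropylcellulose) suspension in nine daily doses, starting 24 h after inoculation. Body-weight difference (treated minus control) was recorded on day 5. Survival was scored as %T/C of mean survival time.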

L1210 [3] = test: Antileukemic activity against mouse L1210 cells allografted in female BDF1 mouse assessed as change in body weight at 50 mg/kg, ip administered daily for 9 days as Klucel suspension starting 24 hrs after tumor inoculation; assay type: functional; conditions: route intraperitoneal; procedure, shortened: as §2
P388 [4] = test: Antitumor activity against mouse P388 cells allografted in female BDF1 mouse assessed as change in body weight at 25 mg/kg, ip administered daily for 9 days as Klucel suspension starting 24 hrs after tumor inoculation; assay type: functional; conditions: route intraperitoneal
Procedure, shortened: (§3)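 Ascitic fluid carrying P388 cells was inoculated ip. Compound was given ip in nine daily doses, starting 24 h after inoculation, in Klucel (hydroxypropylcellulose) suspension or in saline with Tween-80. Body-weight difference (treated minus control) was recorded on day 5. Survival was scored as %T/C of median survival time, and 30-day survival counted as cure.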

Mus musculus [5] = test: Toxicity in female CDF1 mouse allografted with mouse P388 cells assessed as animal survival at 50 mg/kg, ip administered daily for 9 days as Klucel suspension starting 24 hrs after tumor inoculation; assay type: organism-based; parameters: dose 50 mg/kg, route intraperitoneal; conditions: in vivo
Procedure, shortened: (§4)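 P-388 leukemia ascitic fluid inoculated ip. Compound given ip as a suspension in Klucel (hydroxypropylcellulose), once daily for nine doses beginning 24 h post-inoculation. Acute toxicity assessed as toxicity-day survivors per group. Survival was followed up to 30 days, with 30-day survival counted as "cure". Follows NCI screening protocols.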

L1210 [6] = test: Antileukemic activity against mouse L1210 cells allografted in female BDF1 mouse assessed as change in body weight at 100 mg/kg, ip administered daily for 9 days as Klucel suspension starting 24 hrs after tumor inoculation; assay type: functional; conditions: route intraperitoneal; procedure, shortened: as §2
Mus musculus [7] = test: Toxicity in female CDF1 mouse allografted with mouse P388 cells assessed as animal survival at 200 mg/kg, ip administered daily for 9 days as Klucel suspension starting 24 hrs after tumor inoculation; assay type: organism-based; parameters: dose 200 mg/kg, route intraperitoneal; conditions: in vivo; procedure, shortened: as §4
L1210 [8] = test: Antileukemic activity against mouse L1210 cells allografted in female BDF1 mouse assessed as change in body weight at 200 mg/kg, ip administered daily for 9 days as Klucel suspension starting 24 hrs after tumor inoculation; assay type: functional; conditions: route intraperitoneal; procedure, shortened: as §2
P388 [9] = test: Antitumor activity against mouse P388 cells allografted in female BDF1 mouse assessed as disease cures by measuring 30-days host survival at 12.5 mg/kg, ip administered daily for 9 days as Klucel suspension starting 24 hrs after tumor inoculation relative to control; assay type: functional; conditions: route intraperitoneal
Procedure, shortened: (§5)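 P388 leukemia given as an ascitic fluid cell inoculum, ip, to mice of the strain and sex in each line. Nine daily ip doses were given in a Klucel (hydroxypropylcellulose) suspension, starting 24 h after inoculation. Read-out is median survival time as %T/C, with >125 taken as significant; a "cure" means 30-day survival.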

Mus musculus [10] = test: Toxicity in female BDF1 mouse allografted with mouse P388 cells assessed as animal survival at 25 mg/kg, ip administered daily for 9 days as Klucel suspension starting 24 hrs after tumor inoculation; assay type: organism-based; parameters: dose 25 mg/kg, route intraperitoneal; conditions: in vivo; procedure, shortened: as §4
Mus musculus [11] = test: Toxicity in female BDF1 mouse allografted with mouse L1210 cells assessed as animal survival at 50 mg/kg, ip administered daily for 9 days as Klucel suspension starting 24 hrs after tumor inoculation measured on fifth day; assay type: organism-based; parameters: dose 50 mg/kg, route intraperitoneal; conditions: in vivo
Procedure, shortened: (§6)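 L1210 leukemia passaged as ascitic fluid and inoculated ip. Test agent given ip as a Klucel (hydroxypropylcellulose) suspension, nine daily doses starting 24 h after tumor inoculation. Acute toxicity read as toxicity-day survivors per group (out of 6), recorded on day 5. Animal weight difference T − C was also recorded. Follows NCI screening protocols.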

Mus musculus [12] = test: Toxicity in female BDF1 mouse allografted with mouse L1210 cells assessed as animal survival at 12.5 mg/kg, ip administered daily for 9 days as Klucel suspension starting 24 hrs after tumor inoculation measured on fifth day; assay type: organism-based; parameters: dose 12.5 mg/kg, route intraperitoneal; conditions: in vivo
Procedure, shortened: (§7)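 Female BDF1 mice bearing ip ascitic L1210 inoculum got nine daily ip doses in a Klucel suspension, starting 24 h after tumor inoculation. Toxicity was scored as toxicity-day survivors out of the group, recorded on the fifth day. Animal weight difference (T − C) was also tabulated.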

L1210 [13] = test: Antileukemic activity against mouse L1210 cells allografted in female BDF1 mouse assessed as host mean survival time at 25 mg/kg, ip administered daily for 9 days as Klucel suspension starting 24 hrs after tumor inoculation relative to control; assay type: functional; conditions: route intraperitoneal; procedure, shortened: as §1
L1210 [14] = test: Antileukemic activity against mouse L1210 cells allografted in female BDF1 mouse assessed as change in body weight at 25 mg/kg, ip administered daily for 9 days as Klucel suspension starting 24 hrs after tumor inoculation; assay type: functional; conditions: route intraperitoneal; procedure, shortened: as §2
L1210 [15] = test: Antileukemic activity against mouse L1210 cells allografted in female BDF1 mouse assessed as host mean survival time at 12.5 mg/kg, ip administered daily for 9 days as Klucel suspension starting 24 hrs after tumor inoculation relative to control; assay type: functional; conditions: route intraperitoneal; procedure, shortened: as §1
L1210 [16] = test: Antileukemic activity against mouse L1210 cells allografted in female BDF1 mouse assessed as host mean survival time at 50 mg/kg, ip administered daily for 9 days as Klucel suspension starting 24 hrs after tumor inoculation relative to control; assay type: functional; conditions: route intraperitoneal; procedure, shortened: as §1
P388 [17] = test: Antitumor activity against mouse P388 cells allografted in female CDF1 mouse assessed as disease cures by measuring 30-days host survival at 100 mg/kg, ip administered daily for 9 days as Klucel suspension starting 24 hrs after tumor inoculation relative to control; assay type: functional; conditions: route intraperitoneal; procedure, shortened: as §5
P388 [18] = test: Antitumor activity against mouse P388 cells allografted in female CDF1 mouse assessed as change in body weight at 100 mg/kg, ip administered daily for 9 days as Klucel suspension starting 24 hrs after tumor inoculation; assay type: functional; conditions: route intraperitoneal; procedure, shortened: as §3
P388 [19] = test: Antitumor activity against mouse P388 cells allografted in female CDF1 mouse assessed as change in body weight at 50 mg/kg, ip administered daily for 9 days as Klucel suspension starting 24 hrs after tumor inoculation; assay type: functional; conditions: route intraperitoneal; procedure, shortened: as §3
Mus musculus [20] = test: Toxicity in female BDF1 mouse allografted with mouse L1210 cells assessed as animal survival at 25 mg/kg, ip administered daily for 9 days as Klucel suspension starting 24 hrs after tumor inoculation measured on fifth day; assay type: organism-based; parameters: dose 25 mg/kg, route intraperitoneal; conditions: in vivo; procedure, shortened: as §6
L1210 [21] = test: Antileukemic activity against mouse L1210 cells allografted in female BDF1 mouse assessed as host mean survival time at 100 mg/kg, ip administered daily for 9 days as Klucel suspension starting 24 hrs after tumor inoculation relative to control; assay type: functional; conditions: route intraperitoneal; procedure, shortened: as §1
P388 [22] = test: Antitumor activity against mouse P388 cells allografted in female BDF1 mouse assessed as disease cures by measuring 30-days host survival at 25 mg/kg, ip administered daily for 9 days as Klucel suspension starting 24 hrs after tumor inoculation relative to control; assay type: functional; conditions: route intraperitoneal; procedure, shortened: as §5
Mus musculus [23] = test: Toxicity in female CDF1 mouse allografted with mouse P388 cells assessed as animal survival at 100 mg/kg, ip administered daily for 9 days as Klucel suspension starting 24 hrs after tumor inoculation; assay type: organism-based; parameters: dose 100 mg/kg, route intraperitoneal; conditions: in vivo; procedure, shortened: as §4
Mus musculus [24] = test: Toxicity in female BDF1 mouse allografted with mouse L1210 cells assessed as animal survival at 100 mg/kg, ip administered daily for 9 days as Klucel suspension starting 24 hrs after tumor inoculation measured on fifth day; assay type: organism-based; parameters: dose 100 mg/kg, route intraperitoneal; conditions: in vivo; procedure, shortened: as §7
P388 [25] = test: Antitumor activity against mouse P388 cells allografted in female CDF1 mouse assessed as change in body weight at 200 mg/kg, ip administered daily for 9 days as Klucel suspension starting 24 hrs after tumor inoculation; assay type: functional; conditions: route intraperitoneal; procedure, shortened: as §3
[26] = Cytotoxicity against human 9KB cells treated as ethanol solution; assay type: functional; conditions: read-out: ED50 (the source's name)
Procedure, shortened: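 Compound applied as an ethanol solution; activity read out as ED50 under the general screening protocol.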

Mus musculus [27] = test: Toxicity in female BDF1 mouse allografted with mouse P388 cells assessed as animal survival at 12.5 mg/kg, ip administered daily for 9 days as Klucel suspension starting 24 hrs after tumor inoculation; assay type: organism-based; parameters: dose 12.5 mg/kg, route intraperitoneal; conditions: in vivo; procedure, shortened: as §4
P388 [28] = test: Antitumor activity against mouse P388 cells allografted in female BDF1 mouse assessed as change in body weight at 12.5 mg/kg, ip administered daily for 9 days as Klucel suspension starting 24 hrs after tumor inoculation; assay type: functional; conditions: route intraperitoneal; procedure, shortened: as §3
P388 [29] = test: Antitumor activity against mouse P388 cells allografted in female CDF1 mouse assessed as disease cures by measuring 30-days host survival at 50 mg/kg, ip administered daily for 9 days as Klucel suspension starting 24 hrs after tumor inoculation relative to control; assay type: functional; conditions: route intraperitoneal; procedure, shortened: as §5

**Q.** With `CC(=O)OCc1c(COC(C)=O)c(-c2ccc(Cl)cc2)n2c1CCC2` as the compound, how does the T/C (L1210 [1]) read?
**A.** The T/C was 64%.

**Q.** What about the Activity (L1210 [2]) of the same compound?
**A.** The Activity was 0.7 g.

**Q.** And the Activity (L1210 [3])?
**A.** Its Activity is -1.8 g.

**Q.** And the Activity (P388 [4])?
**A.** Its Activity is -0.2 g.

**Q.** What about the Activity (Mus musculus [5]) of the same compound?
**A.** The Activity was “Non-toxic”.

**Q.** What about the Activity (L1210 [6]) of the same compound?
**A.** The Activity was -3.8 g.

**Q.** What about the Activity (Mus musculus [7]) of the same compound?
**A.** Its Activity is “Toxic”.

**Q.** What about the Activity (L1210 [8]) of the same compound?
**A.** Its Activity is -3.8 g.

**Q.** And the T/C (P388 [9])?
**A.** Its T/C is 119%.

**Q.** What about the Activity (Mus musculus [10]) of the same compound?
**A.** The Activity was “Non-toxic”.

**Q.** What about the Activity (Mus musculus [11]) of the same compound?
**A.** The Activity was “Non-toxic”.

**Q.** What about the Activity (Mus musculus [12]) of the same compound?
**A.** Its Activity is “Non-toxic”.

**Q.** What about the T/C (L1210 [13]) of the same compound?
**A.** Its T/C is 102%.

**Q.** What about the Activity (L1210 [14]) of the same compound?
**A.** The Activity was 0.6 g.

**Q.** And the T/C (L1210 [15])?
**A.** Its T/C is 95%.

**Q.** And the T/C (L1210 [16])?
**A.** The T/C was 117%.

**Q.** What about the T/C (P388 [17]) of the same compound?
**A.** The T/C was 66%.

**Q.** And the Activity (P388 [18])?
**A.** The Activity was -3.3 g.

**Q.** And the Activity (P388 [19])?
**A.** The Activity was -1.9 g.

**Q.** What about the Activity (Mus musculus [20]) of the same compound?
**A.** The Activity was “Non-toxic”.

**Q.** And the T/C (L1210 [21])?
**A.** The T/C was 76%.

**Q.** And the T/C (P388 [22])?
**A.** The T/C was 123%.

**Q.** What about the Activity (Mus musculus [23]) of the same compound?
**A.** Its Activity is “Non-toxic”.

**Q.** What about the Activity (Mus musculus [24]) of the same compound?
**A.** The Activity was “Non-toxic”.

**Q.** What about the Activity (P388 [25]) of the same compound?
**A.** Its Activity is 0.5 g.

**Q.** And the EC50 [26]?
**A.** Its EC50 is > 2.8 µg/mL.

**Q.** And the Activity (Mus musculus [27])?
**A.** Its Activity is “Non-toxic”.

**Q.** And the Activity (P388 [28])?
**A.** The Activity was -0.6 g.

**Q.** And the T/C (P388 [29])?
**A.** Its T/C is 118%.
